This is an account of results in ChEMBL document CHEMBL1142719 (J Med Chem, 2005).

The target in assay [1] is T1, Adenosine receptor A3 (Homo sapiens) (UniProt P0DMS8).
T1 sequence (whole entry): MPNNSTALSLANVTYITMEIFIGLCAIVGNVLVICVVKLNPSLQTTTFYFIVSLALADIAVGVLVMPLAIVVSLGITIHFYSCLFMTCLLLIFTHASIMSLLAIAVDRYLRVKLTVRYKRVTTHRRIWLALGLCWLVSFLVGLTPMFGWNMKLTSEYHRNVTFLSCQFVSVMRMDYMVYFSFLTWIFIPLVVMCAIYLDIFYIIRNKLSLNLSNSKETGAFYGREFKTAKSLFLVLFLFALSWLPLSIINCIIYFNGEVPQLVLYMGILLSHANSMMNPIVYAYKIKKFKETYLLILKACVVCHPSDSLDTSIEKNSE
In words: Relative activation of human Adenosine A3 receptor expressed in CHO cells at 10 uM treatment compared to 10 uM Cl-IB-MECA. The format is functional, cell-based.

For assay [2], the target named is T2, Adenosine receptor A2a (Homo sapiens, UniProt P29274). The experiment in a line: Inhibition of [3H]-CGS- 21680 binding to human Adenosine A2A receptor expressed in CHO cells. The class given is cell-based.
In assay [3] the target is T3, Adenosine receptor A3 (Homo sapiens, UniProt P0DMS8).
T3 sequence (P0DMS8 whole entry): T1 sequence (whole entry)
In words: Inhibition of [125I]-AB-MECA binding to human Adenosine A3 receptor expressed in CHO cells. The format is cell-based.

The target of assay [4] is T4, Adenosine receptor A3 (Rattus norvegicus, UniProt P28647).
T4 sequence (P28647 whole entry): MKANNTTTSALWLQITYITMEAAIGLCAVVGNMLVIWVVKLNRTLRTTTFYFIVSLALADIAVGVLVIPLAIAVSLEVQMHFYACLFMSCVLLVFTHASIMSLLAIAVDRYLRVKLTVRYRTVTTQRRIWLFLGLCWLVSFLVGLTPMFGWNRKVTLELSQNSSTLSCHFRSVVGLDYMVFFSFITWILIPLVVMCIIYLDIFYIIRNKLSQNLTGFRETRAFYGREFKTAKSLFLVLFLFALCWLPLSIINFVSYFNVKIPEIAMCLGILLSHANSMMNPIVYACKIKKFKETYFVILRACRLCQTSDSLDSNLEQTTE
The experiment in a line: Inhibition of [125I]AB-MECA binding to rat Adenosine A3 receptor expressed in CHO cells. The class given is cell-based.

The next assay concerns the target T5, Adenosine receptor A1 (Homo sapiens, UniProt P30542).
T5 sequence (P30542 whole entry): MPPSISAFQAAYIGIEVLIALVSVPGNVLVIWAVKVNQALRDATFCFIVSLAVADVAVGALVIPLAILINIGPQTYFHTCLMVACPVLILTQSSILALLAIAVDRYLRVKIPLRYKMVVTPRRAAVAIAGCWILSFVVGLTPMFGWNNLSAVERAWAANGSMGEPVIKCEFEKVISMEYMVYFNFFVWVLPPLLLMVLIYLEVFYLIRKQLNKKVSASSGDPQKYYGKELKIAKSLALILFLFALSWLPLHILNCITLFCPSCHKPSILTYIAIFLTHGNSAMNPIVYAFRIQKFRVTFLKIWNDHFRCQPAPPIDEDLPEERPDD
In words: Inhibition of [3H]R-PIA binding to human Adenosine A1 receptor expressed in CHO cells. The format is cell-based.

For assay [5], the target named is T6, Adenosine receptor A2b (Homo sapiens) (UniProt P29275).
T6 sequence (whole entry): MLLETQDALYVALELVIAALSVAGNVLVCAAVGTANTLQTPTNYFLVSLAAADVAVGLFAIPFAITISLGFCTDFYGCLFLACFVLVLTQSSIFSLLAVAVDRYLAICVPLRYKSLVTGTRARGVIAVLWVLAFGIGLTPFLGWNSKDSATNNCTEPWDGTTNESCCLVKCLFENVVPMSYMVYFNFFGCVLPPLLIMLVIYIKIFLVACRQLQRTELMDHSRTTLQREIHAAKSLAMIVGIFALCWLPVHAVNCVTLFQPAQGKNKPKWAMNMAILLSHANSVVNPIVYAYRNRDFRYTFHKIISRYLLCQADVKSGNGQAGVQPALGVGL
In words: Relative activation of human Adenosine A2B receptor at 10 uM treatment compared to 10 uM Cl-IB-MECA. The class given is functional.

Assay [6] concerns the target T2, Adenosine receptor A2a. The experiment in a line: Displacement of [3H]-CGS- 21680 from human Adenosine A2A receptor expressed in CHO cells at 10 uM. The format is cell-based. The method in brief: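 Human A2A receptor stably expressed in adherent CHO cells. Competition binding used [3H]CGS 21680 as the radioligand.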

T2 sequence (P29274 whole entry): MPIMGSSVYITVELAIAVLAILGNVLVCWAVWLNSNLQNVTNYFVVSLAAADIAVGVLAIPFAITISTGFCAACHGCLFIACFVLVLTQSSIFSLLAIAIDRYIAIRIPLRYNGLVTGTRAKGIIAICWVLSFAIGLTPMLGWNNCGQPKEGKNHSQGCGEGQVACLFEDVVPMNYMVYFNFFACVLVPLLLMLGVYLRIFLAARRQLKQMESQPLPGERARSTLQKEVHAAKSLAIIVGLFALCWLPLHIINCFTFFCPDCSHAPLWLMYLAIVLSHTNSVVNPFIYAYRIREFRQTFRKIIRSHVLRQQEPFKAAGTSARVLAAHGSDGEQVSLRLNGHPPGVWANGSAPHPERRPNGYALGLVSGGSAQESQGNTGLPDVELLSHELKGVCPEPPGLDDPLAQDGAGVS

Broadly, the Ki is the equilibrium dissociation constant of an inhibitor or competing ligand from its target. Consider `CNC(=O)[C@]12C[C@@H]1[C@@H](n1cnc3c(NCC(c4ccccc4)c4ccccc4)nc(Cl)nc31)[C@H](O)[C@@H]2O`, for which the Activation in assay [1] worked out at 107%; in assay [5] it was 46%. In addition, the Ki stood at 1600 nM at Adenosine receptor A2a [2], 0.69 nM at Adenosine receptor A3 [3], 10 nM at Adenosine receptor A3 [4] and 1300 nM on Adenosine receptor A1.
`CNC(=O)[C@]12C[C@@H]1[C@@H](n1cnc3c(NCc4cccc(Br)c4)nc(Cl)nc31)[C@H](O)[C@@H]2O`: the Activation in assay [1] stood at 100%; in assay [5], 38%. Besides, the Ki at Adenosine receptor A2a [2] was found to be 1300 nM; at Adenosine receptor A3 [3] it was 0.38 nM; on Adenosine receptor A3 [4] it was 0.76 nM; on Adenosine receptor A1, 270 nM.
`CNc1ncnc2c1ncn2[C@@H]1O[C@H](CO)[C@@H](O)[C@H]1O` had a Displacement on Adenosine receptor A2a [6] of 17%. Also, the Ki at Adenosine receptor A3 [3] turned out to be 9.3 nM; on Adenosine receptor A3 [4], 6400 nM; on Adenosine receptor A1, 6000 nM. The Activation in assay [5] stood at 16%.
With `CNC(=O)[C@]12C[C@@H]1[C@@H](n1cnc3c(NCc4cc(Cl)ccc4OCc4ccccc4)nc(Cl)nc31)[C@H](O)[C@@H]2O`, the Activation came to 110% in assay [1] and 49% in assay [5]. For the same compound, the inhibition constant (Ki) stood at 850 nM on Adenosine receptor A2a [2], 5.2 nM on Adenosine receptor A3 [3], 11 nM on Adenosine receptor A3 [4] and 1200 nM at Adenosine receptor A1.
